Test results reported in publication PMC5814546 (Clinical Pharmacokinetics, 2017).

Experiments:
Format in all cases: in vivo, human
[1] = Phase I single ascending dose study of ALZ-801 loose-filled capsule; settings: plasma, ALZ-801 capsule 172 and 300 mg doses
Procedure, shortened: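 Single fasted oral loose-filled capsules; 172 mg in 36 healthy subjects over 50 y (parallel, randomized 1:1:1), 300 mg in 15 subjects over 50 y. Plasma sampled over 48 h into K3 EDTA on ice, spun 2000g 10 min 4 °C, stored at or below −20 °C. LC-MS assay; non-compartmental analysis; Tmax as median (range).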

[2] = Urine drug recovery, renal clearance and estimate of oral bioavailability; settings: for Mean Ae / CLr: Cohort D, 24-h urine; for CLr: mean ± SD
Procedure, shortened: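 Cohort D: 265 mg immediate-release tablet in the fed state (meal 30 min pre-dose), once on day 1, twice daily days 2–6, once on day 7. Urine was collected over 24 h on days 1 and 7 and assayed by LC-MS (LLOQ 30 ng/mL ALZ-801, 100 ng/mL tramiprosate). Renal clearance was calculated as Ae divided by plasma AUC24.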

[3] = Phase I multiple ascending dose study of ALZ-801 capsule and tablet; settings: plasma; for AUC24: mean ± SD

- median T max [1]: approximately 5 h
- CLr ([2]; Day 1, ALZ-801 tablet 265 mg): 652 ± 161 mL/min
- CLr ([2]; Day 7, ALZ-801 tablet 265 mg): 575 ± 218 mL/min
- mean CLr (range) ([2]; across dosing cohorts and days, Study 2): 500 to 1570 mL/min
- AUC24 ([3]; Day 1, fed, ALZ-801 tablet 265 mg (Cohort D)): 1810 ± 348 ng·h/mL
- AUC24 ([3]; Day 7, fed, ALZ-801 tablet 265 mg twice daily (Cohort D)): 5470 ± 1030 ng·h/mL
- median T max ([3]; days 7 and 14, all dosing regimens): 5 h
- T max range ([3]; single oral dose of ALZ-801, day 1): 2 to 16 h
Compound: O=C(O)CCS(=O)(=O)O [NRM5074]
- Mean Ae ([2]; Day 1, ALZ-801 tablet 265 mg): 70.8 mg
- Mean Ae ([2]; Day 7, ALZ-801 tablet 265 mg): 188.7 mg
